Results taken from ChEMBL document CHEMBL1133611, “Molecular design, synthesis, and hypoglycemic activity of a series of thiazolidine-2,4-diones” (J Med Chem, 2000).

What was measured:
3T3-L1 = experiment: Stimulation of adipogenesis in 3T3-L1 cells is expressed as concentration equivalent to the [ 1-14C] uptake counts after treatment with 0.2 ug/mL troglitazone; format: functional, Mus musculus
How it was run: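 Mouse 3T3-L1 preadipocytes were grown to confluence on collagen-coated wells, then given differentiation medium (5% FBS, 100 ng/mL insulin, 0.1 mM IBMX, dexamethasone) plus compound (DMSO 0.1% v/v final) for 4 days. This was followed by maintenance medium (5% FBS, insulin) for 2 days. Cells were then pulsed 1 h with 7.4 kBq/mL [1-14C]acetic acid, washed, and counted by scintillation.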

[1] = The hypoglycemic activity in diabetic KK mice, activity expressed as % decrease in blood glucose (21h); format: functional, Mus musculus
How it was run: (§1)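 Nonfasting diabetic KK mice, n = 3, received 1 mg/kg immediately after the first blood sampling and again 18 h later. Tail-vein plasma was taken 18 and 21 h after the first dose, and glucose was measured. Activity (%) = (control PG − treated PG)/control PG × 100; mean ± SEM.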

[2] = The hypoglycemic activity in diabetic KK mice, activity expressed as % decrease in blood glucose (18 h); format: functional, Mus musculus; how it was run: as §1
[3] = Area under the curve for fumarate salt was evaluated in F344 Rats.; format: ADME, organism-based; conditions: F344, rat, in vivo
How it was run: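 Single oral dose of 25 mg/kg to F344 rats; AUC (µg·h/mL) reported as mean ± SEM, n = 3.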

Rattus norvegicus [4] = experiment: Heart wt absolute in two week oral toxicity test in male F344/DuCrj rats after 50 mg/kg dose; format: functional
How it was run: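 Seven-week-old male rats, n = 5/group, dosed by gavage at 50 mg/kg for 2 weeks as a suspension in 0.5% carboxymethylcellulose sodium in water; controls received vehicle alone. At termination rats were ether-anaesthetized and exsanguinated via the abdominal aorta, and the heart was excised and weighed. Relative weight = absolute weight/100 g final body weight. Mean ± SE; Student's t-test against control.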

Rattus norvegicus [5] = experiment: Relative wt in two week oral toxicity test in male F344/DuCrj rats after 50 mg/kg dose; format: functional
How it was run: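 Seven-week-old male F344/DuCrj rats, n = 5/group; compound suspended in 0.5% carboxymethylcellulose sodium in water, given by gavage at 50 mg/kg for 2 weeks; controls got vehicle alone. At termination, ether anaesthesia and exsanguination via abdominal aorta; heart and major organs excised and weighed. Relative weight = organ weight/100 g final body weight; mean ± SE, Student's t-test vs control.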

SMILES	EC (3T3-L1) [µM]	Decrease [1] [%]	Decrease [2] [%]	AUC [3] [ng·h/mL]	Absolute heart weight, % of control (Rattus norvegicus [4]) [%]	Heart weight absolute (Rattus norvegicus [4]) [g]	Control (Rattus norvegicus [5]) [%]	Relative (Rattus norvegicus [5]) [g %]
O=C1NC(=O)C(Cc2ccc(OCc3nc4cccnc4n3Cc3ccc(Cl)cc3)cc2)S1 (centres undefined)	0.71	-8.5						
Cn1c(Oc2ccc(CC3SC(=O)NC3=O)cc2)nc2cccnc21 (centres undefined)	1.35	3.6	-7					
COc1ccc2nc(COc3ccc(CC4SC(=O)NC4=O)cc3)n(C)c2n1 (centres undefined)	0.08	2.9	3.6	11900				
O=C1NC(=O)C(Cc2ccc(OCc3cn4ccccc4n3)cc2)S1 (centres undefined)	5.09	12.7	5.9					
CC(C)Oc1ccc2nc(COc3ccc(CC4SC(=O)NC4=O)cc3)n(C)c2n1 (centres undefined)	0.075	-0.2	14.6					
Cc1ccnc2c1nc(COc1ccc(CC3SC(=O)NC3=O)cc1)n2C (centres undefined)	0.37	-6.9	-18.2					
CCOc1ccc2nc(COc3ccc(CC4SC(=O)NC4=O)cc3)n(C)c2n1 (centres undefined)	0.078	23.6	29.7					
O=C1NC(=O)C(Cc2ccc(OCc3nc4cccnc4n3Cc3ccc(-c4ccccc4)cc3)cc2)S1 (centres undefined)	0.92	11.4	3.8					
Cn1c(COc2ccc(CC3SC(=O)NC3=O)cc2)nc2ccc(Cl)nc21 (centres undefined)	0.0009	47.6			123	0.74	116	0.37
Cn1c(CCOc2ccc(CC3SC(=O)NC3=O)cc2)nc2cccnc21 (centres undefined)	0.65	13	-5.6					
Cn1c(COc2ccc(CC3SC(=O)NC3=O)cc2)nc2cc(Br)cnc21 (centres undefined)	0.34	6.2						
Cn1c(COc2ccc(CC3SC(=O)NC3=O)cc2)nc2ccc(O)nc21 (centres undefined)	1.98	-3.2	-30.6					
Cn1c(COc2ccc(CC3SC(=O)NC3=O)cc2)nc2ccc(OCc3ccccc3)nc21 (centres undefined)	0.067	18.8	20.3					
Cn1c(CCCOc2ccc(CC3SC(=O)NC3=O)cc2)nc2cccnc21 (centres undefined)	0.081	-9.3	-3					
Cn1c(COc2ccc(CC3SC(=O)NC3=O)cc2)nc2ccc(-c3ccccc3)nc21 (centres undefined)	0.36	38.1	15.5					
COc1ccc2nc(COc3ccc(CC4SC(=O)NC4=O)cc3)n(C)c2n1.O=C(O)/C=C/C(=O)O (centres undefined)				36400				
Cc1cc(C)c2nc(COc3ccc(CC4SC(=O)NC4=O)cc3)n(C)c2n1 (centres undefined)	0.22	9.5	9.5					
Cn1c(COc2ccc(CC3SC(=O)NC3=O)cc2)nc2ccc(Sc3ccccc3)nc21 (centres undefined)	0.067	14.7	-21.2					
O=C1NC(=O)C(Cc2ccc(OCc3nc4ccc[nH]c-4n3)cc2)S1 (centres undefined)	8.18	7.4	13.9					
O=C1NC(=O)C(Cc2ccc(OCc3nc4cccnc4n3-c3ccccc3)cc2)S1 (centres undefined)	2.56	-3.4	3.9					
Cn1c(COc2ccc(CC3SC(=O)NC3=O)cc2)nc2cccnc21 (centres undefined)	0.13	27.6			128	0.78	116	0.36
CCn1c(COc2ccc(CC3SC(=O)NC3=O)cc2)nc2cccnc21 (centres undefined)	1.07	2.4	-19.5					
Cn1c(COc2ccc(CC3SC(=O)NC3=O)cc2)nc2cc(C(F)(F)F)cnc21 (centres undefined)	0.073	-26.4	-0.7					
Cn1c(COc2ccc(CC3SC(=O)NC3=O)cc2)nc2cc(Cl)cnc21 (centres undefined)	0.16	49.7						
COc1ccc2nc(COc3ccc(CC4SC(=O)NC4=O)cc3)n(C)c2n1.Cl (centres undefined)	0.11	1	14.8	141000	111	0.68	106	0.33
CN(CCOc1ccc(CC2SC(=O)NC2=O)cc1)c1ccccn1 (centres undefined) [ROSIGLITAZONE]	0.09	14.6	21.7		119	0.76	113	0.36
